Data reported in ChEMBL document CHEMBL1649368, “Novel isatinyl thiosemicarbazones derivatives as potential molecule to combat HIV-TB co-infection” (Eur J Med Chem, 2011).
In brackets after ≈: the same amount, converted by molar mass.

How the values were obtained:
[1] = system: Human immunodeficiency virus 1; assay: Antiviral activity against HIV1 3B infected in human MT4 cells assessed as protection against virus-induced cytopathogenicity after 5 days by microtiter plate analysis; type: functional, organism-based; details: Human immunodeficiency virus 1, 3B, MT4, 120 h
Method in brief: (§1)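 MT-4 cells were grown in RPMI-1640 DM with 10% heat-inactivated calf serum and gentamicin. HIV-1 IIIB (100 CCID50) or mock infection was run in parallel with compounds in triplicate, at 37 °C and 5% CO2 for 5 days. Viability was read by MTT spectrophotometry. EC50 was the 50% reduction in virus cytopathic effect; CC50 was the 50% loss of mock-infected cell viability.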

[2] = Cytotoxicity against human MT4 cells after 5 days by spectrophotometry; type: cell-based; method in brief: as §1
[3] = system: Mycobacterium tuberculosis; assay: Antimycobacterial activity against Mycobacterium tuberculosis H37Ra by agar dilution method; type: functional
Method in brief: (§2)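 Log-phase MTB was tested by agar dilution on Middlebrook 7H11 with OADC, following NCCLS guidance. MIC was the lowest concentration giving complete growth inhibition, determined in triplicate.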

[4] = system: Mycobacterium tuberculosis; assay: Antimycobacterial activity against Mycobacterium tuberculosis H37Ra assessed as inhibition of bacterial growth in log phase by agar dilution method; type: functional; method in brief: as §2
[5] = system: Mycobacterium tuberculosis; assay: Antimycobacterial activity against Mycobacterium tuberculosis H37Ra assessed as inhibition of bacterial growth in dormant phase; type: functional
Method in brief: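 MTB grown in 7H9 with glycerol, OADC and Tween 80 at 37 °C with rolling to OD600 ~0.6, then washed and held in PBS 6 weeks at 37 °C. Starved cells (~1×10^7 in 1 mL PBS) were exposed to compounds in DMSO at various concentrations for 7 days with shaking. After washing, dilutions were plated on antibiotic-free 7H11 and counted after 4 weeks. MIC was complete growth inhibition, in triplicate.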

Row | SMILES | EC50 [1] [µM] | CC50 at 120 h [2] [µM] | MIC [3] [µM] | MIC [4] [µM] | MIC [5] [µM]
1 | O=C(O)c1cn(C2CC2)c2cc(N3CCN(CN4C(=O)/C(=N\NC(=S)NO)c5cc(F)ccc54)CC3)c(F)cc2c1=O | 16.5 | 222 | 0.33 (≈ 0.197 µg/mL) | 3.27 (≈ 1.95 µg/mL) | 13.1 (≈ 7.82 µg/mL)
2 | CONC(=S)N/N=C1\C(=O)N(CN(C)C)c2ccc(Cl)cc21 | 57.9 | 552 | 18.3 (≈ 6.25 µg/mL) |  | 
3 | CONC(=S)N/N=C1\C(=O)N(CN2CCN(c3ccccc3)CC2)c2ccc(Cl)cc21 | 17.7 | 267 | 13.6 (≈ 6.25 µg/mL) |  | 
4 | CONC(=S)N/N=C1\C(=O)N(CN2CCN(c3cc4c(cc3F)c(=O)c(C(=O)O)cn4C3CC3)CC2)c2ccc(F)cc21 | 11.4 | 255 | 0.31 (≈ 0.19 µg/mL) |  | 
5 | Cc1ccc2c(c1)/C(=N/NC(=S)NO)C(=O)N2CN1CCN(c2ccccc2)CC1 | 19.3 | 420 | 14.7 (≈ 6.25 µg/mL) |  | 
6 | COc1ccc(N2CCN(CN3C(=O)/C(=N\NC(=S)NO)c4cc(F)ccc43)CC2)cc1 | 14.7 | 260 | 6.83 (≈ 3.13 µg/mL) |  | 
7 | CCn1cc(C(=O)O)c(=O)c2cc(F)c(N3CCN(CN4C(=O)/C(=N\NC(=S)NOC)c5cc(C)ccc54)CC3)cc21 | 11.4 | 238 | 1.31 (≈ 0.78 µg/mL) |  | 
8 | CONC(=S)N/N=C1\C(=O)N(CN2CCN(c3c(F)cc4c(=O)c(C(=O)O)cn(C5CC5)c4c3OC)CC2C)c2ccc(C)cc21 (stereo unspecified) | 1.86 | 154 | 0.31 (≈ 0.202 µg/mL) | 0.31 (≈ 0.202 µg/mL) | 17.8 (≈ 11.6 µg/mL)
9 | O=C1/C(=N\NC(=S)NO)c2cc(F)ccc2N1CN1CCN(c2ccccc2)CC1 | 19.6 | 251 | 7.3 (≈ 3.13 µg/mL) |  | 
10 | O=C1/C(=N\NC(=S)NO)c2cc(Cl)ccc2N1CN1CCN(c2ccc(Cl)cc2)CC1 | 11.1 | 268 | 13 (≈ 6.25 µg/mL) |  | 
11 | CCn1cc(C(=O)O)c(=O)c2cc(F)c(N3CCN(CN4C(=O)/C(=N\NC(=S)NOC)c5cc(Cl)ccc54)CC3)cc21 | 19.2 | 193 | 0.65 (≈ 0.4 µg/mL) | 0.63 (≈ 0.388 µg/mL) | 19.6 (≈ 12.1 µg/mL)
12 | CCn1cc(C(=O)O)c(=O)c2cc(F)c(N3CCN(CN4C(=O)/C(=N\NC(=S)NO)c5cc(F)ccc54)C(C)C3)c(F)c21 (stereo unspecified) | 9.93 | 187 | 0.65 (≈ 0.401 µg/mL) | 0.65 (≈ 0.401 µg/mL) | 36.9 (≈ 22.8 µg/mL)
13 | CCn1cc(C(=O)O)c(=O)c2cc(F)c(N3CCN(CN4C(=O)/C(=N\NC(=S)NOC)c5cc(C)ccc54)C(C)C3)c(F)c21 (stereo unspecified) | 5.74 | 156 | 1.24 (≈ 0.778 µg/mL) |  | 
14 | Cc1ccnc2c1NC(=O)c1cccnc1N2C1CC1 [NEVIRAPINE] | 0.13 | 156 |  |  | 
15 | COc1c(N2CCN(CN3C(=O)/C(=N\NC(=S)NO)c4cc(Cl)ccc43)C(C)C2)c(F)cc2c(=O)c(C(=O)O)cn(C3CC3)c12 (stereo unspecified) | 15.3 | 234 | 1.19 (≈ 0.783 µg/mL) |  | 
16 | CCN(CC)CN1C(=O)/C(=N\NC(=S)NOC)c2cc(F)ccc21 | 29.7 | 490 | 4.41 (≈ 1.56 µg/mL) |  | 
17 | CCn1cc(C(=O)O)c(=O)c2cc(F)c(N3CCN(CN4C(=O)/C(=N\NC(=S)NOC)c5cc(Cl)ccc54)C(C)C3)c(F)c21 (stereo unspecified) | 9.26 | 180 | 1.2 (≈ 0.778 µg/mL) |  | 
18 | CCn1cc(C(=O)O)c(=O)c2cc(F)c(N3CCN(CN4C(=O)/C(=N\NC(=S)NO)c5cc(Cl)ccc54)CC3)cc21 | 27.2 | 186 | 1.3 (≈ 0.783 µg/mL) |  | 
19 | CCn1cc(C(=O)O)c(=O)c2cc(F)c(N3CCN(CN4C(=O)/C(=N\NC(=S)NO)c5cc(C)ccc54)CC3)cc21 | 16.9 | 327 | 1.34 (≈ 0.779 µg/mL) |  | 
20 | Cc1ccc2c(c1)/C(=N/NC(=S)NO)C(=O)N2CN1CCN(c2cc3c(cc2F)c(=O)c(C(=O)O)cn3C2CC2)CC1 | 20.9 | 304 | 0.67 (≈ 0.398 µg/mL) |  | 12.1 (≈ 7.19 µg/mL)
21 | CCN(CC)CN1C(=O)/C(=N\NC(=S)NO)c2cc(F)ccc21 | 36.2 | 521 | 9.22 (≈ 3.13 µg/mL) |  | 
22 | O=C1/C(=N\NC(=S)NO)c2cc(Cl)ccc2N1CN1CCN(c2ccccc2)CC1 | 28.3 | 273 | 28.1 (≈ 12.5 µg/mL) |  | 
23 | CONC(=S)N/N=C1\C(=O)N(CN2CCN(c3c(F)cc4c(=O)c(C(=O)O)cn(C5CC5)c4c3OC)CC2C)c2ccc(F)cc21 (stereo unspecified) | 1.88 | 171 | 0.15 (≈ 0.0984 µg/mL) |  | 
24 | CCn1cc(C(=O)O)c(=O)c2cc(F)c(N3CCN(CN4C(=O)/C(=N\NC(=S)NOC)c5cc(F)ccc54)C(C)C3)c(F)c21 (stereo unspecified) | 4.43 | 178 | 0.63 (≈ 0.398 µg/mL) |  | 
25 | CONC(=S)N/N=C1\C(=O)N(CN(C)C)c2ccc(C)cc21 | 64.1 | 622 | 19.4 (≈ 6.25 µg/mL) |  | 
26 | CCn1cc(C(=O)O)c(=O)c2cc(F)c(N3CCN(CN4C(=O)/C(=N\NC(=S)NO)c5cc(F)ccc54)CC3)cc21 | 18.4 | 208 | 1.33 (≈ 0.779 µg/mL) |  | 
